MC4R ag barr: MC4R agonists recruiting beta-arrestin, primary screen, cell-based, luminescence, agonist arm of biased-ligand search | AID 540308, 2011 | activation, % at 8.9 µM | U2OS MC4R beta-arrestin complementation; percent of melanotan II response, DMSO zero | 360,000 tested, 0.98% active | Melanocortin receptor 4 (Homo sapiens), P32245;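 active = activation above a per-plate cutoff, the mean activation of sample wells on that plate plus 3 SD, cut at about 8% in these data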
Beta2AR agonist: beta2AR agonists driving receptor internalization, primary screen, cell-based, FAP fluorogen, flow cytometry. Beta-2 adrenergic receptor (Homo sapiens), P07550. Am2.2-beta2AR cells. response, % (no concentration beside the values). 340,000 tested, 0.43% active. AID 504454, 2011;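 active = response above a set limit, near 3 SD of response in nonfluorescent compounds, cut at about 42% in these data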
PfGluPho inh: PfG6PD enzyme inhibitors, primary screen, biochemical, fluorescence intensity, uHTS | glucose-6-phosphate dehydrogenase-6-phosphogluconolactonase (Plasmodium falciparum 3D7) | inhibition, % at 20 µM | 350,000 tested, 0.78% active | AID 504690, 2011 | PfGluPho enzyme, NADPH resazurin-diaphorase fluorescence;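 active = inhibition reaching at least a set limit at 20 µM in the primary screen, cut at about 59% in these data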;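 note: 0% = DMSO wells with substrate and 100% = DMSO wells lacking glucose-6-phosphate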
MC4R antag cAMP: MC4R antagonists of cAMP signaling, primary screen, cell-based, TR-FRET, antagonist arm of biased-ligand search. Melanocortin receptor 4 (Homo sapiens), P32245. 360,000 tested, 0.48% active. inhibition, % at 6.5 µM. MC4R-expressing cells, MTII-stimulated cAMP, LANCE TR-FRET;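 active = inhibition above its plate's cutoff, the mean of tested wells on that plate plus 3 SD, cut at about 29% in these data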;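 note: 0% = Melanotan II alone and 100% = Melanotan II plus saturating MCL0020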
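Material: human MC4R-expressing U2OS cells. Probe or stimulus: Melanotan II challenge. Dosing: 6.5 µM single dose. Times: 30-min compound, 1-h challenge, 1-h detection, room temperature. Technique: TR-FRET with Eu-cAMP and labeled anti-cAMP, 671 nm. Replication: singlicate.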
ABHD5-PLIN5 inh: ABHD5-PLIN5 interaction inhibitors, primary screen, cell lysate, split luciferase complementation, luminescence | Split G. princeps luciferase complementation, 4 h | 360,000 tested, 0.78% active | AID 602281, 2012 | Perilipin-5 (Homo sapiens) + 1-acylglycerol-3-phosphate O-acyltransferase ABHD5 (Homo … | inhibition, % at 4 µM;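 active = inhibition above the mean inhibition across every tested compound plus 3 SD, cut at about 22% in these data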;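 note: 0% = DMSO only wells and the 100% control is not disclosed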
Target sequence (Q00G26 whole entry, looked up): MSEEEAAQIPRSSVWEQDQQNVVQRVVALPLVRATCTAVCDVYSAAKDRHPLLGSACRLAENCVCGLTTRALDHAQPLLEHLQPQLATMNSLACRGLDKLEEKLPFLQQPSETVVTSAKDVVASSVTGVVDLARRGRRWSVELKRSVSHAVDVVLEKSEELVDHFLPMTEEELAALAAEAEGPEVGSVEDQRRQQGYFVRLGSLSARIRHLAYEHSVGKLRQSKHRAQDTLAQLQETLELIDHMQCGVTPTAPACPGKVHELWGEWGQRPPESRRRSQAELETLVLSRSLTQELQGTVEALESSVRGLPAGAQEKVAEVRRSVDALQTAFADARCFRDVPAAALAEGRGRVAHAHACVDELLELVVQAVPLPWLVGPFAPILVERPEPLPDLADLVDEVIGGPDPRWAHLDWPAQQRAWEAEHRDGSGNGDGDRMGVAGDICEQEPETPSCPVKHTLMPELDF
Target sequence (Q8WTS1 whole entry, looked up): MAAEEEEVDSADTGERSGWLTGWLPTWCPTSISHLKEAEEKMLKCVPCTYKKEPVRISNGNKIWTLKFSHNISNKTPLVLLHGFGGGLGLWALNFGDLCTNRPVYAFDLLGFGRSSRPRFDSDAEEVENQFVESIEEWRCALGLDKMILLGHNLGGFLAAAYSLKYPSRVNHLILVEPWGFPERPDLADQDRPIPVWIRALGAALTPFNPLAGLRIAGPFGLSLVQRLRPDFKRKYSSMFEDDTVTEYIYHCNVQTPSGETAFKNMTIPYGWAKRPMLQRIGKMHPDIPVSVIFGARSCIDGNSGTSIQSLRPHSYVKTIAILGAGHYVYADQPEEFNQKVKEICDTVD
U2OS cAMP counter: nonselective cAMP signaling inhibitors, parental cells, counter-screen for MC4R biased antagonist project, cell-based, TR-FRET, U2OS, forskolin, triplicate | LANCE TR-FRET | AID 602193, 2012 | shares compounds with MC4R antag cAMP | 1,600 tested, 26% active | inhibition, % at 6.5 µM;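 active = mean inhibition over triplicates above the low-control well mean plus 3 SD, set per campaign, cut at about 13% in these data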;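 note: signal is single emission at 671 nm which falls as cellular cAMP rises; 0% = forskolin-stimulated wells and 100% = buffer without forskolin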
MC4R cAMP antag: MC4R cAMP antagonists, retest, confirmation, cell-based, TR-FRET | shares compounds with MC4R antag cAMP | MC4R-expressing cells, MTII-stimulated cAMP | inhibition, % at 6.5 µM | 1,600 tested, 27% active; in the data active = inhibition above about 29%;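 note: 0% = agonist stimulated wells alone and 100% = agonist stimulated wells plus saturating reference antagonist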
The depositor's hits bear a star. This is a sample that favours compounds with a hit; in the whole collection about 3% have one here.

`CCc1ccc(-c2nc3ccc(Br)cc3c(C(=O)O)c2C)s1` gave MC4R ag barr -1, Beta2AR agonist 7, PfGluPho inh -7, MC4R antag cAMP 133*, ABHD5-PLIN5 inh 3, U2OS cAMP counter 102* and MC4R cAMP antag 182*.
O=C(NCCN1C(=O)S/C(=C/c2cccnc2)C1=O)c1ccc(S(=O)(=O)N2CCCC2)cc1 was read as MC4R ag barr -1, Beta2AR agonist -9, PfGluPho inh 31, MC4R antag cAMP 8 and ABHD5-PLIN5 inh 11.
`COc1ccc(NC(=O)COC(=O)CNC(=O)c2cc(OC)c(OC)c(OC)c2)cc1` gave MC4R ag barr -2, Beta2AR agonist 3, PfGluPho inh -8, MC4R antag cAMP 13 and ABHD5-PLIN5 inh -4.
`Cn1nc([N+](=O)[O-])nc1Sc1cccc2cccnc12` gave MC4R ag barr 0, Beta2AR agonist 7, PfGluPho inh 25, MC4R antag cAMP 30*, ABHD5-PLIN5 inh -5, U2OS cAMP counter 8 and MC4R cAMP antag 3.
Screening COC(=O)CNC(c1ccccc1)c1cc(Br)ccc1N (configuration not stated) returned MC4R ag barr 2, Beta2AR agonist 0, PfGluPho inh -12, MC4R antag cAMP 31*, ABHD5-PLIN5 inh 4, U2OS cAMP counter -1 and MC4R cAMP antag 3.
For CN(C)S(=O)(=O)c1cccc(NC(=O)c2cncc(Br)c2)c1 the results were MC4R ag barr -1, Beta2AR agonist -7, PfGluPho inh -2, MC4R antag cAMP 3 and ABHD5-PLIN5 inh -3.
For CCOC(=O)N1CCN(C(=O)CN2C(=O)NC(c3ccccc3)(c3ccccc3)C2=O)CC1 the results were MC4R ag barr -1, Beta2AR agonist 0, PfGluPho inh 2, MC4R antag cAMP 6 and ABHD5-PLIN5 inh 6.
`CCCCCCn1c(=O)n2n(c1=O)[C@@H]1CN(S(=O)(=O)c3ccc(C)cc3)C[C@]1(O)[C@@H](OC(=O)NC1CC1)C2` gave MC4R ag barr -1, PfGluPho inh -2, MC4R antag cAMP -3 and ABHD5-PLIN5 inh 2.
For Cc1nn(-c2cccc(Cl)c2)c2nc(-c3ccncc3)cc(C(=O)N3CCOCC3)c12 the results were MC4R ag barr 7, Beta2AR agonist 10, PfGluPho inh 4, MC4R antag cAMP 34*, ABHD5-PLIN5 inh -1, U2OS cAMP counter 0 and MC4R cAMP antag 17.
COc1cccc(CC(=O)Nc2nc(-c3cc(OC)ccc3OC)cs2)c1 was read as MC4R ag barr 5, Beta2AR agonist 8, PfGluPho inh 2, MC4R antag cAMP 34*, ABHD5-PLIN5 inh -4, U2OS cAMP counter 1 and MC4R cAMP antag 1.
`CC(NC(=O)c1cccc(S(=O)(=O)N2CCCCCC2)c1)c1ccccc1` (configuration not stated) gave MC4R ag barr -4, Beta2AR agonist -2, PfGluPho inh -3, MC4R antag cAMP -2 and ABHD5-PLIN5 inh -5.
O=C(NCC[C@H]1CC[C@@H](NC(=O)C2CCC2)[C@@H](CO)O1)c1cc(Cl)cc(Cl)c1 was read as ABHD5-PLIN5 inh 1.
CC(C)C1CC(CCNCc2ccc3c(c2)OCO3)(c2ccccc2)CCO1 (configuration not stated) was read as MC4R ag barr 3, Beta2AR agonist 13, PfGluPho inh 4, MC4R antag cAMP 34*, ABHD5-PLIN5 inh 6, U2OS cAMP counter 0 and MC4R cAMP antag 41*.

Source: PubChem (several laboratories)
